We go through eight compounds from ChEMBL document CHEMBL1932927, “Synthesis and evaluation of platelet aggregation inhibitory activity of some 3-phenyl-pyrroloquinazolinones” (Eur J Med Chem, 2012).

In data set [1] the test system is Platelet. Briefly: Antiplatelet activity against human platelets assessed as inhibition of thrombin-induced platelets aggregation at 8 uM pretreated 3 mins before compound addition by aggregometer analysis. It counts as functional, cell-based. In outline: (§1)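 Platelets isolated by differential centrifugation and resuspended in Tris/Hepes basal buffer pH 7.4. Exposed to compound or DMSO vehicle for 3 min, then thrombin 40 mU/mL added. Initial aggregation rate (velocity) recorded from aggregation traces. Means of four separate determinations ± S.E.M.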

In data set [2] the test system is Platelet. The data set is described as follows: Antiplatelet activity against human platelets assessed as inhibition of collagen-induced platelets aggregation at 8 uM pretreated 3 mins before compound addition by aggregometer analysis. Format: functional, cell-based. In outline: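 Washed platelets in basal buffer pH 7.4 (2-4 × 10⁸ cells/mL) preincubated 3 min with compound (8 µM) or DMSO, then stimulated with collagen […] (so in the source). Aggregation rate relative to vehicle control; means of 4 experiments ± S.E.M.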

Data set [3] is described as follows: (§2) Antiplatelet activity against human platelets assessed as inhibition of thrombin-induced platelets aggregation pretreated 3 mins before compound addition by aggregometer analysis. Format: functional, cell-based. The conditions noted are these: Platelet. The procedure, abridged: as §1
In data set [4] the test system is Platelet. Described as §2. It counts as functional, cell-based. The procedure, abridged:
as §1

The test system of data set [5] is Platelet. The data set is described as follows: Antiplatelet activity against human platelets assessed as inhibition of thrombin-induced platelets aggregation at >4 uM pretreated 3 mins before compound addition by aggregometer analysis. It counts as functional, cell-based.
In data set [6] the test system is Platelet. The data set is described as follows: Antiplatelet activity against human platelets assessed as inhibition of Ca2+-ionophore ionomycin-induced platelets aggregation at 2 to 8 uM pretreated 3 mins before compound addition by aggregometer analysis. Format: functional, cell-based. In outline: (§3)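 Washed platelets (ACD/apyrase/prostacyclin, differential centrifugation, resuspended in Tris/Hepes basal buffer pH 7.4, 2-4 × 10⁸ cells/mL) preincubated 3 min with test agent or DMSO. Then 20 nM PMA or ionomycin added. Maximal aggregation rate after agonist taken as 100% without compound. Means of 4 experiments ± S.E.M.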

Data set [7] deals with Platelet. Briefly: Antiplatelet activity against human platelets assessed as inhibition of phorbol-ester-induced platelets aggregation at 2 to 8 uM pretreated 3 mins before compound addition by aggregometer analysis. Format: functional, cell-based. In outline: as §3
For data set [8], the system named is Platelet. The data set is described as follows: Increase in cytosolic calcium level in human platelets at 2 uM using fluorescent probe fura 2 by fluorescence assay. It counts as functional, cell-based. The procedure, abridged:
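Cytosolic Ca²⁺ monitored with fura 2 (excitation 340/385 nm, emission 505 nm) in stirred thermostated cuvette after 2 µM compound addition alone, versus DMSO vehicle. Representative of three experiments.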

Data set [9] concerns Platelet. Briefly: Increase in thrombin-indcued cytosolic calcium level in human platelets at 2 uM treated 1 min before thrombin challenge using fluorescent probe fura 2 by fluorescence assay. Format: functional, cell-based. The procedure, abridged:
(§4)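 Fura 2-loaded platelets in stirred thermostated cuvette; excitation 340/385 nm, emission 505 nm. Compound (2 µM) or DMSO added, thrombin 40 mU/mL given 1 min or 3 min later. Also run with 0.5 mM EGTA added 1 min before compound. Traces representative of three experiments.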

Data set [10] has as its system Platelet. Briefly: Decrease in thrombin-indcued cytosolic calcium level in human platelets at 2 uM treated 3 mins before thrombin challenge using fluorescent probe fura 2 by fluorescence assay. Format: functional, cell-based. The procedure, abridged:
as §4

The species entered for data set [11] is Homo sapiens. Briefly: Inhibition of protein tyrosine kinase phosphorylation in human platelets at 2 uM by SDS/PAGE analysis. The procedure, abridged:
(§5)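 Platelets at 300 × 10⁶ cells/mL in basal medium pretreated 3 min with 2 µM compound or DMSO, then left resting or stimulated with thrombin 40 mU/mL. Proteins run on 10% SDS/PAGE, blotted, probed with anti-phosphotyrosine PY20, detected by ECL. Actin immunoblot served as loading control. Four experiments.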

For data set [12], the species on record is Homo sapiens. The data set is described as follows: Inhibition of protein tyrosine kinase phosphorylation in thrombin-stimulated human platelets at 2 uM treated 3 mins before thrombin challenge by SDS/PAGE analysis. The procedure, abridged:
as §5

Data set [13] in a line: Toxicity in human platelets assessed as LDH release at 4 uM after 1 hr. Format: cell-based. The conditions noted are these: platelet. In outline: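 Platelets (2 × 10⁸ cells/mL) incubated 1 h at 37 °C with compound, then centrifuged 3 min at 3000 g. Supernatant LDH measured with 5 mM NADH and 50 mM pyruvate as OD decrease at 340 nm. Total LDH determined after 0.1% Triton X-100 lysis.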
Background: Release of lactate dehydrogenase indicates damage to the cell membrane.

Data set [14] can be described thus: Toxicity in human platelet assessed as cell viability at 4 uM after 4 to 6 hrs by alamar blue method. Format: cell-based. The procedure, abridged: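 Platelet suspensions with 1 mM NaHCO3 and 0.2% BSA kept at 37 °C under 5% CO₂ with compound for 4-6 h. Viability read fluorimetrically by Alamar Blue reduction.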
In general terms: Alamar Blue is a resazurin reagent that responds to reducing activity.

Activity calls are given as the source filed them. The rule behind the calls is not given here.

Regarding `CCn1ccc2c3[nH]cc(-c4ccccc4)c(=O)c3ccc21`, the inhibition entry in the data set with Platelet [1] and with Platelet [2] was “Active” each time.

Regarding `O=c1[nH]c(-c2ccccc2)nc2ccc3[nH]ccc3c12`, the inhibition result in the data set on Platelet [1], in the data set on Platelet [2], in the data set with Platelet [5], in the data set on Platelet [6], in the data set on Platelet [7] and in the data set filed under Homo sapiens [12] was “Active” throughout. The half-maximal inhibitory concentration (IC50) in data set [3] amounted to 1790 nM. Moreover, in the data set with Platelet [4], the inhibition entry was “Dose-dependent effect”. Also, the result in the data set with Platelet [8], in the data set on Platelet [9] and with Platelet [10] was Active. For the same compound, the inhibition result in the data set listed under Homo sapiens [11] is “inactive”. The Activity entry is reported as “Non-toxic” in data set [13] and “Toxic” in data set [14].

With `CCn1ccc2c3c(=O)[nH]c(-c4ccc(OC)cc4)nc3ccc21`, the inhibition result in the data set with Platelet [1] and in the data set on Platelet [2] was “Active” in each case.

As for `CCn1ccc2c3c(=O)c(-c4ccccc4)c[nH]c3ccc21`, the inhibition entry with Platelet [1] and with Platelet [2] was “Active” throughout.

For `CCn1ccc2c3c(=O)[nH]c(-c4ccccc4)nc3ccc21`, the inhibition entry in the data set with Platelet [1] and in the data set on Platelet [2] was “Active” in each case.

`O=c1c(-c2ccccc2)c[nH]c2ccc3[nH]ccc3c12`: the inhibition result in the data set with Platelet [1] and in the data set with Platelet [2] was “Active” each time.

Consider `O=c1c(-c2ccccc2)c[nH]c2c1ccc1[nH]ccc12`, for which the inhibition entry with Platelet [1] and in the data set on Platelet [2] was “Active” each time.

For the compound `O=c1[nH]c(-c2ccccc2)nc2ccc3c(ccn3CC3CC3)c12`, the inhibition entry in the data set with Platelet [1] and in the data set on Platelet [2] was “Active” in each case.

Broadly, the IC50 is the concentration at which inhibition is half-maximal.
